These results are taken from the RNAGym collection of RNA variant scans (doi:10.1126/science.aae0568).

This sample holds only a part of the variants without activity.

First the molecules themselves.
B1: tRNA (parent)
chain: GUUCCGUUGGCGUAAUGGUAACGCGUCUCCCUCCUAAGGAGAAGACUGCGGGUUCGAGUCCCGUACGGAACG

Variants of B1 are the subject of the series. As to the kind of experiment: yeast fitness relative to wild type (ratio to wild type); higher = fitter; tRNA-Arg(CCU), competitive growth, 37 C, YPD. The gist of the method: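 Genotype frequency changes were the basis for Darwinian fitness relative to wild type. The frequencies came from 100-nucleotide paired-end sequencing of gene amplicons from the start population and each end population of pooled yeast strains with tRNA-Arg(CCU) gene variants at the native locus. Competition ran in YPD at 37°C for 24 hours in six replicates, genotypes needed ≥ 100 starting reads, and estimates < 0.5 were set to 0.5.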
With U3A C31U U53A, the yeast fitness was 0.518.
Regarding A15G U26C, the yeast fitness was 0.802.
Turning to G18A C55U G56C A70G, the yeast fitness was no more than 0.5.
Turning to U2G A21U G67C, the yeast fitness was no more than 0.5.
For the variant U26C C33G, the yeast fitness worked out at 0.632.
With C4G U53A, the yeast fitness was 0.594.
C5U A20U U26A C34U C49A A57C C62U: the yeast fitness was no more than 0.5.
To C5U A14C C27U C33G C55G C61U belongs no more than 0.5; to U3G G17C C61A, 0.61; to A37G G41C A43U, no more than 0.5.
Take U8A C11U A21C A69C: the yeast fitness is no more than 0.5.
Consider U64C G68U, for which the yeast fitness came out at 1.01.
With G17C A40G A42U C62U the figure was no more than 0.5.
Turning to A42C U47A G52A, the yeast fitness is no more than 0.5.
In the case of C5U U16A A42U, the yeast fitness is 0.666.
As to C30U C34G A57G, the yeast fitness was determined as 0.569.
In the case of C4U U53C, the yeast fitness was 0.869.
U8C C30G C31G U64G C66U: the yeast fitness was no more than 0.5.
To G23A A43G U64C belongs no more than 0.5.
As for C5U G23A, the yeast fitness amounted to 0.742.
To G9A U13C U19C belongs 0.907; to A20U G23A, 0.822; to G63A G67U, 0.686.
As for A21G C22A, the yeast fitness was found to be 0.834.
Take U8A C22G U35C A70G: the yeast fitness is no more than 0.5.
For the variant C5U C27A G41C A57U, the yeast fitness is no more than 0.5.
For the variant C11U A45U A69U, the yeast fitness is 0.915.
With A20U A43G A65C the figure was no more than 0.5.
On to G17C C24G U28A C30U A65U A69C, for which the yeast fitness came out at 0.571.
In the case of C4G C5G C30U C31U A37G G50C A57U, the yeast fitness was no more than 0.5.
As for C24U U32G G56A, the yeast fitness stood at 0.53.
Consider U8A A15G C27A U47G G68U, for which the yeast fitness is no more than 0.5.
Take U2G G10C G63A: the yeast fitness is no more than 0.5.
In the case of U28C G51A, the yeast fitness is 0.773.
Turning to A14U C22A A43G C49U, the yeast fitness is no more than 0.5.
Consider A20C C31U U53A, for which the yeast fitness was no more than 0.5.
As for G50A C66A, the yeast fitness worked out at 0.516.
Turning to A21U U32G U59C G68A, the yeast fitness was no more than 0.5.
With C22U U35C C49U C66U, the yeast fitness came out at 0.586.
Take G10C G12C C24U C29G G68C: the yeast fitness is no more than 0.5.
On to G6A G18A A36C U47G, for which the yeast fitness was no more than 0.5.
As for C5A A20C A36C A45C, the yeast fitness was no more than 0.5.
With A45G G56A U59A, the yeast fitness was no more than 0.5.
To U28G A42U belongs 0.71; to C5G G9C C33G A45G C55G G56C, no more than 0.5.
Take A40U A42C G67A: the yeast fitness worked out at 0.534.
On to U28G C31U C66U, for which the yeast fitness was no more than 0.5.
To A14C C22G U26G belongs no more than 0.5; to U13A U19C C24G G25A G39C A40C G51C, no more than 0.5; to A14G U19C C31G A37U A65U, no more than 0.5.
With U2G C27G A65U the figure was no more than 0.5; with C11G C34A U53A, 0.609; with U8C G52A G67A, no more than 0.5.
Turning to U35C C61A A69U, the yeast fitness is no more than 0.5.
Consider U2G A15C G50A, for which the yeast fitness was no more than 0.5.
C11U G48A A65U: the yeast fitness worked out at 0.792.
On to C46A A69U, for which the yeast fitness was found to be 1.1.
In the case of C5G G6C U64C, the yeast fitness was 0.586.
With U8C C49A the figure was 0.704; with G25C U26G C46G A69U, 0.521; with C27A A45C G50C A65C, no more than 0.5.
As to C22U U35C, the yeast fitness worked out at 0.731.
In the case of U19A U26A U64A, the yeast fitness was found to be 0.553.
With A21U C22G C33U G68A the figure was no more than 0.5; with U35C C61A, no more than 0.5.
As to U3A U16C G68C, the yeast fitness is no more than 0.5.
As to C4U C5G C27A, the yeast fitness is no more than 0.5.
On to G52A C61A A69U, for which the yeast fitness is no more than 0.5.
As to U16G C34U A57G A69C, the yeast fitness was no more than 0.5.
To G12A U16C C27A belongs no more than 0.5; to C31A A65C G67U, no more than 0.5.
A20G G51C C61G: the yeast fitness was found to be 0.546.
G56A G67A A69C: the yeast fitness turned out to be 0.797.
For U2C U16G G56C, the yeast fitness is no more than 0.5.
To C11A A15C C24G G58A belongs no more than 0.5; to G25A A43C A70G, 0.745.
To C4U C24A C60A belongs 0.724.
Regarding C5U A15C G58A, the yeast fitness was 0.569.
As for C27A C30A C66A, the yeast fitness came out at 0.561.
For C30U A36C A69U, the yeast fitness is no more than 0.5.
Consider G10A C22U G68A, for which the yeast fitness is no more than 0.5.
Consider C33A U35A G68C, for which the yeast fitness is no more than 0.5.
As for A14U C30A C55A C62A, the yeast fitness came out at 0.578.
As for C4G G23A A36G G68U, the yeast fitness is no more than 0.5.
To U2C C29U C34U A57C U64C belongs no more than 0.5.
Take C24G G25A G48A: the yeast fitness turned out to be 0.697.
For A14U A43G C49U, the yeast fitness was no more than 0.5.
Consider C4G U16G C30U C34A U53G U59C A70C, for which the yeast fitness is no more than 0.5.
U3C A45C G48A U54C: the yeast fitness came to 0.751.
For C22U C30A C55G, the yeast fitness was no more than 0.5.
Turning to U28C C29G A43U C49U U54G C66A, the yeast fitness was no more than 0.5.
On to U8A C11U G25C G39C C55U, for which the yeast fitness was no more than 0.5.
In the case of C5G G23C C33U A43C, the yeast fitness was no more than 0.5.
With A14C C29A G50A, the yeast fitness was found to be 0.576.
In the case of U7C G25A U59C A69C, the yeast fitness was no more than 0.5.
Consider A15C A43G C46A, for which the yeast fitness was determined as 0.526.
With C24U A42G the figure was 0.956; with U2C A40C C66U, 0.524.
Turning to U2A C22U U32A A65G, the yeast fitness is no more than 0.5.
Take A15C A21U: the yeast fitness amounted to 0.546.
C30G U47C G63A G67A: the yeast fitness was no more than 0.5.
Take G10C G58C: the yeast fitness stood at 0.722.
To C5U G51A belongs 0.798; to U8A C22G G25A C27A C33U C49G, 0.642.
Take C11G C46U C49A C55U: the yeast fitness turned out to be 0.661.
Take C22G C33U A36C A40U: the yeast fitness turned out to be 0.665.
Regarding C11A G38A A40U G50C C60G A70G, the yeast fitness was no more than 0.5.
On to C4U C34G C66A, for which the yeast fitness was found to be 0.562.
On to C22U G38A C55U G68C, for which the yeast fitness was no more than 0.5.
Turning to A21G G23A G52C C61U, the yeast fitness is no more than 0.5.
For the variant C27U A36C C61U, the yeast fitness is no more than 0.5.
On to U3C U13C, for which the yeast fitness came out at 0.841.
Take C5G G10C C31U A70G: the yeast fitness was no more than 0.5.
To C29A G41A belongs 0.551; to C30U A36U A57G, no more than 0.5; to C4A G10A G23A C55G C60A, no more than 0.5.
For the variant G6C G9A, the yeast fitness is 1.03.
With C11U U59A C66G, the yeast fitness is no more than 0.5.
To A20C C27U C34G belongs 0.581; to C29G G50C U53C, no more than 0.5.
With A20U C30A G58C G68A the figure was no more than 0.5.
As to C11G C24U G25A A42G, the yeast fitness is no more than 0.5.
U2C U7A G68A: the yeast fitness is no more than 0.5.
In the case of U2C G6A G23A C27U A45C U47C C60A, the yeast fitness is no more than 0.5.
Turning to G9A C31U C60G C61U G63A, the yeast fitness is no more than 0.5.
On to G17A C22A A45U A70U, for which the yeast fitness is no more than 0.5.
As for C4U G10A C60G C66G A69U, the yeast fitness is no more than 0.5.
Regarding A15C G18C A42C, the yeast fitness was no more than 0.5.
With A14G C27G C31A C33G C49U G58C the figure was no more than 0.5; with U2A C4G, 0.838; with G9C A40G A42G A57U, no more than 0.5.
As to C11A C27U G44U U64G A65G, the yeast fitness is 0.593.
U3C G12A A20C G23C G56C A65C G68A: the yeast fitness was no more than 0.5.
Regarding C4A A37U, the yeast fitness was 0.795.
A14C C27G C30G G38C: the yeast fitness was no more than 0.5.
Turning to U59C A69C, the yeast fitness amounted to 0.968.
With G18C U26C C29G C31G C33U C46A A69C the figure was no more than 0.5.
To C5G A42G C61A G63C belongs no more than 0.5.
For the variant A43U G48C C60G, the yeast fitness is no more than 0.5.
U7C C30U C34A G52C: the yeast fitness is no more than 0.5.
With G10C A15U A37U the figure was no more than 0.5.
On to C5U C29A A45C, for which the yeast fitness came to 0.669.
Regarding U13A C22U C46U, the yeast fitness is 1.06.
Take C5G C30A A36G C61A: the yeast fitness stood at 0.592.
As to U7A A20C, the yeast fitness is 0.733.
On to C31G G44C U53C A65U, for which the yeast fitness was no more than 0.5.
For the variant G38A C60A, the yeast fitness turned out to be 0.646.
As for U13A C22G C24G A36U A40C A45G C66A, the yeast fitness was no more than 0.5.
For the variant C27U A43G, the yeast fitness amounted to 0.898.
For C4G A36G U59C, the yeast fitness turned out to be 0.667.
With U16A C31G A69U the figure was 0.601.
As for C4U G10C U35C G41A, the yeast fitness is no more than 0.5.
With U7G C11G C34U G41A A70U the figure was no more than 0.5.
On to C4U C5U G12A A21C C27U, for which the yeast fitness is no more than 0.5.
To A20G G67C belongs 0.861; to U47C A57U A65U, 0.567; to C11A C29U A43C, 0.599.
With C5A C24U, the yeast fitness was 0.71.
With G18A C24G C30U the figure was no more than 0.5; with C5U C31G A45U C62U, 0.629.
For the variant C55U U59A, the yeast fitness was determined as 0.891.
For C11A A37U, the yeast fitness was 0.587.
Consider U13C A57C, for which the yeast fitness came out at 0.67.
With U3G A36C A45C G58A G68C the figure was no more than 0.5; with A37G U59C, 0.741; with U7G G63A, 0.888.
U16C C31G C34A: the yeast fitness came to 0.678.
